Experiments:
SF-295 = assay: Growth inhibition of human SF295 cells after 48 hrs by SRB assay; assay type: functional; conditions: SF-295, 48 h
Method in brief: (§1)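 NCI 60-cell-line screen. Cells grown in RPMI1640 with 5% fetal calf serum and 2 mM L-glutamine, with inoculum density set by cell line. Preincubated 24 h, then given compound in DMSO at 10^-4 to 10^-8 M (five 10-fold steps) for 48 h continuous exposure. Growth measured by SRB protein assay. GI50, TGI and LC50 reported as –log molar.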

NCI-H322M = assay: Growth inhibition of human NCI-H322M cells after 48 hrs by SRB assay; assay type: functional; method in brief: as §1
PC-3 = assay: Growth inhibition of human PC3 cells after 48 hrs by SRB assay; assay type: functional; conditions: PC-3, 48 h; method in brief: as §1
786-0 = assay: Growth inhibition of human 786-0 cells after 48 hrs by SRB assay; assay type: functional; conditions: 786-0, 48 h; method in brief: as §1
HOP-62 = assay: Growth inhibition of human HOP62 cells after 48 hrs by SRB assay; assay type: functional; conditions: HOP-62, 48 h; method in brief: as §1
HL-60(TB) = assay: Growth inhibition of human HL-60(TB) cells after 48 hrs by SRB assay; assay type: functional; conditions: HL-60, 48 h
Method in brief: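 NCI 60-cell-line screen: cells grown in RPMI1640 with 5% fetal calf serum and 2 mM L-glutamine, preincubated 24 h, then exposed to compound in DMSO at five concentrations (10^-4 to 10^-8 M) for 48 h continuous exposure. Growth estimated by sulforhodamine B protein assay; reported as pGI50 (-log molar concentration inhibiting net cell growth by 50%).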

OVCAR-4 = assay: Growth inhibition of human OVCAR4 cells after 48 hrs by SRB assay; assay type: functional; conditions: OVCAR-4, 48 h; method in brief: as §1
NCI-H460 [1] = assay: Cytotoxicity against human NCI-H460 cells after 72 hrs by SRB assay; assay type: functional, cell-based; conditions: NCI-H460, 72 h
Method in brief: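 NCI-H460 (ATCC) cells seeded in 96-well plates in growth medium. Scalar drug concentrations added 24 h after plating, then 72 h exposure. Surviving cells stained with sulforhodamine B, OD read at 570 nm. IC50 (50% growth inhibition) fitted from dose–response curves. Mean ± SE of at least three independent experiments.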

NCI-H460 [2] = assay: Growth inhibition of human NCI-H460 cells after 48 hrs by SRB assay; assay type: functional; conditions: NCI-H460, 48 h; method in brief: as §1
MOLT-4 = assay: Growth inhibition of human MOLT4 cells after 48 hrs by SRB assay; assay type: functional; conditions: MOLT-4, 48 h; method in brief: as §1
MCF7 = assay: Growth inhibition of human MCF7 cells after 48 hrs by SRB assay; assay type: functional; conditions: MCF7, 48 h; method in brief: as §1
T47D = assay: Growth inhibition of human T47D cells after 48 hrs by SRB assay; assay type: functional; method in brief: as §1
[3] = Growth inhibition of human Hs 578T cells after 48 hrs by SRB assay; assay type: functional; method in brief: as §1
CAKI-1 = assay: Growth inhibition of human Caki1 cells after 48 hrs by SRB assay; assay type: functional; conditions: CAKI-1, 48 h; method in brief: as §1
RXF 393 = assay: Growth inhibition of human RXF393 cells after 48 hrs by SRB assay; assay type: functional; conditions: RXF 393, 48 h; method in brief: as §1
SW-620 = assay: Growth inhibition of human SW620 cells after 48 hrs by SRB assay; assay type: functional; conditions: SW-620, 48 h; method in brief: as §1
SF-268 = assay: Growth inhibition of human SF268 cells after 48 hrs by SRB assay; assay type: functional; conditions: SF-268, 48 h; method in brief: as §1
NCI/ADR-RES = assay: Growth inhibition of human NCI/ADR-RES cells after 48 hrs by SRB assay; assay type: functional; method in brief: as §1
[4] = Growth inhibition of human […] cells after 48 hrs by SRB assay; assay type: functional; method in brief: as §1
Malme-3M = assay: Growth inhibition of human MALME-3M cells after 48 hrs by SRB assay; assay type: functional; method in brief: as §1
SR = assay: Growth inhibition of human SR cells after 48 hrs by SRB assay; assay type: functional; method in brief: as §1
KM12 = assay: Growth inhibition of human KM12 cells after 48 hrs by SRB assay; assay type: functional; conditions: KM12, 48 h; method in brief: as §1
A498 = assay: Growth inhibition of human A498 cells after 48 hrs by SRB assay; assay type: functional; conditions: A498, 48 h; method in brief: as §1
HT-29 = assay: Growth inhibition of human HT-29 cells after 48 hrs by SRB assay; assay type: functional; conditions: HT-29, 48 h; method in brief: as §1
OVCAR-8 = assay: Growth inhibition of human OVCAR8 cells after 48 hrs by SRB assay; assay type: functional; conditions: OVCAR-8, 48 h; method in brief: as §1
OVCAR-3 = assay: Growth inhibition of human OVCAR-3 cells after 48 hrs by SRB assay; assay type: functional; conditions: OVCAR-3, 48 h; method in brief: as §1
EKVX = assay: Growth inhibition of human EKVX cells after 48 hrs by SRB assay; assay type: functional; method in brief: as §1
MDA-MB-435 = assay: Growth inhibition of human MDA-MB-435 cells after 48 hrs by SRB assay; assay type: functional; conditions: MDA-MB-435, 48 h; method in brief: as §1
SK-MEL-28 = assay: Growth inhibition of human SK-MEL-28 cells after 48 hrs by SRB assay; assay type: functional; conditions: SK-MEL-28, 48 h; method in brief: as §1
IGROV-1 = assay: Growth inhibition of human IGROV1 cells after 48 hrs by SRB assay; assay type: functional; conditions: IGROV-1, 48 h; method in brief: as §1
DU-145 = assay: Growth inhibition of human DU145 cells after 48 hrs by SRB assay; assay type: functional; conditions: DU-145, 48 h; method in brief: as §1
HCT-116 = assay: Growth inhibition of human HCT116 cells after 48 hrs by SRB assay; assay type: functional; conditions: HCT-116, 48 h; method in brief: as §1
M14 = assay: Growth inhibition of human M14 cells after 48 hrs by SRB assay; assay type: functional; conditions: M14, 48 h; method in brief: as §1
HCT-15 = assay: Growth inhibition of human HCT15 cells after 48 hrs by SRB assay; assay type: functional; conditions: HCT-15, 48 h; method in brief: as §1
CCRF-CEM = assay: Growth inhibition of human CCRF-CEM cells after 48 hrs by SRB assay; assay type: functional; method in brief: as §1
SNB-75 = assay: Growth inhibition of human SNB75 cells after 48 hrs by SRB assay; assay type: functional; conditions: SNB-75, 48 h; method in brief: as §1

Compound: CCN(CC)c1ccc(C2=NN(C(C)=O)C(c3cc(OC)c(OC)c(OC)c3)C2)cc1 (stereo not given)
- GI50 (SF-295): 200 nM
- TGI (SF-295; read-out: pTGI (converted)): 631 nM
- GI50 (NCI-H322M): 501 nM
- TGI (NCI-H322M; read-out: pTGI (converted)): 12600 nM
- GI50 (PC-3): 316 nM
- TGI (PC-3; read-out: pTGI (converted)): 12600 nM
- GI50 (786-0): 501 nM
- TGI (786-0; read-out: pTGI (converted)): 12600 nM
- GI50 (HOP-62): 1580 nM
- TGI (HOP-62; read-out: pTGI (converted)): 25100 nM
- GI50 (HL-60(TB)): 126 nM
- TGI (HL-60(TB); read-out: pTGI (converted)): 501 nM
- GI50 (OVCAR-4): 631 nM
- TGI (OVCAR-4; read-out: pTGI (converted)): 25100 nM
- IC50 (NCI-H460 [1]): 980 nM
- GI50 (NCI-H460 [2]): 398 nM
- TGI (NCI-H460 [2]; read-out: pTGI (converted)): 2000 nM
- GI50 (MOLT-4): 251 nM
- TGI (MOLT-4; read-out: pTGI (converted)): 3160 nM
- GI50 (MCF7): 316 nM
- TGI (MCF7; read-out: pTGI (converted)): 10000 nM
- GI50 (T47D): 200 nM
- TGI (T47D; read-out: pTGI (converted)): 20000 nM
- GI50 [3]: 316 nM
- TGI ([3]; read-out: pTGI (converted)): 25100 nM
- GI50 (CAKI-1): 126 nM
- TGI (CAKI-1; read-out: pTGI (converted)): 20000 nM
- GI50 (RXF 393): 398 nM
- TGI (RXF 393; read-out: pTGI (converted)): 2510 nM
- GI50 (SW-620): 316 nM
- TGI (SW-620; read-out: pTGI (converted)): 15800 nM
- GI50 (SF-268): 794 nM
- TGI (SF-268; read-out: pTGI (converted)): 20000 nM
- GI50 (NCI/ADR-RES): 200 nM
- TGI (NCI/ADR-RES; read-out: pTGI (converted)): 501 nM
- GI50 [4]: 158 nM
- TGI ([4]; read-out: pTGI (converted)): 501 nM
- GI50 (Malme-3M): 200 nM
- TGI (Malme-3M; read-out: pTGI (converted)): 25100 nM
- GI50 (SR): 63.1 nM
- TGI (SR; read-out: pTGI (converted)): 631 nM
- GI50 (KM12): 316 nM
- TGI (KM12; read-out: pTGI (converted)): 12600 nM
- GI50 (A498): 316 nM
- TGI (A498; read-out: pTGI (converted)): 2510 nM
- GI50 (HT-29): 398 nM
- TGI (HT-29; read-out: pTGI (converted)): 1580 nM
- GI50 (OVCAR-8): 398 nM
- TGI (OVCAR-8; read-out: pTGI (converted)): 5010 nM
- GI50 (OVCAR-3): 398 nM
- TGI (OVCAR-3; read-out: pTGI (converted)): 10000 nM
- GI50 (EKVX): 398 nM
- TGI (EKVX; read-out: pTGI (converted)): 2510 nM
- GI50 (MDA-MB-435): 158 nM
- TGI (MDA-MB-435; read-out: pTGI (converted)): 398 nM
- GI50 (SK-MEL-28): 794 nM
- TGI (SK-MEL-28; read-out: pTGI (converted)): 20000 nM
- GI50 (IGROV-1): 794 nM
- TGI (IGROV-1; read-out: pTGI (converted)): 31600 nM
- GI50 (DU-145): 398 nM
- TGI (DU-145; read-out: pTGI (converted)): 2000 nM
- GI50 (HCT-116): 316 nM
- TGI (HCT-116; read-out: pTGI (converted)): 12600 nM
- GI50 (M14): 398 nM
- TGI (M14; read-out: pTGI (converted)): 3160 nM
- GI50 (HCT-15): 398 nM
- GI50 (CCRF-CEM): 316 nM
- TGI (CCRF-CEM; read-out: pTGI (converted)): 1000 nM
- GI50 (SNB-75): 251 nM
- TGI (SNB-75; read-out: pTGI (converted)): 631 nM
